TDP2 absorb – blocks human TDP2 phosphodiesterase activity; recombinant TDP2, T5PNP hydrolysis, p-nitrophenol absorbance 415 nm; inhibition, % at 12.8 µM; actives 0.34% (n = 370,000);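 active = inhibition above the mean of all tested compounds plus 3 SD, set per campaign, cut at about 25% in these data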;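 note: 0% = DMSO with enzyme and 100% = buffer with substrate but no TDP2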
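System – recombinant human TDP2 · Quantity – TDP2 enzyme at 120 nM final · Doses – single concentration, 12.8 µM nominal, with 1% DMSO · Incubation – 2 h at 37 °C · Measured by – epi absorbance of p-nitrophenol freed from T5PNP by hydrolysis · Read-out – % inhibition relative to enzyme-containing and enzyme-free wells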
GSTO1 inh – GSTO1 inhibition, counter-screen for RBBP9 inhibitors; recombinant GSTO1, activity-based probe fluorescence polarization; inhibition, % at 5.96 µM; actives 1.1% (n = 300,000);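 active = inhibition above the campaign mean inhibition plus 3 SD, cut at about 35% in these data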;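 note: 0% = GSTO1-1 with DMSO and 100% = wells lacking GSTO1-1 enzyme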
Target sequence (P78417 whole entry, looked up): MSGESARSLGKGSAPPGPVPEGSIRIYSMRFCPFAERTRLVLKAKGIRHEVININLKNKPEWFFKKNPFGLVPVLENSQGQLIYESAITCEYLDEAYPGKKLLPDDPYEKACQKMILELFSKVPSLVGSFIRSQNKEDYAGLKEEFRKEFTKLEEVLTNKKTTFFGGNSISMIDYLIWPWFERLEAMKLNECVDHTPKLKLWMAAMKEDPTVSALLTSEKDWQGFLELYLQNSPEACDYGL
PAD4 FP inh – blocks human protein arginine deiminase 4. Q9UM07. recombinant PAD4, RCA probe fluorescence polarization. inhibition, % at 6.36 µM. actives 0.41% (n = 330,000);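 active = percent inhibition above a cutoff equal to the mean of all tested compounds plus 3 SD, cut at about 15% in these data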;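 note: 0% = PAD4 with RCA probe and DMSO and 100% = probe without PAD4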
HKDC1 inhibitor – blocks human hexokinase HKDC1 activity | Q2TB90 | recombinant HKDC1, G6PDH/diaphorase resazurin coupled fluorescence | inhibition, % at 20 µM | actives 0.16% (n = 340,000) | AID 493160;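 active = inhibition above about 35% when tested at 20 µM, limit read from the data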;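 note: plate controls were DMSO wells with enzyme for no effect and DMSO wells lacking enzyme for full effect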
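Test system: recombinant HKDC1 (HK5) hexokinase enzyme, produced in-house / Doses: 20 µM test compound, 1% DMSO / Timing: 90 min, room temperature / Detection: G6PDH/diaphorase-coupled fluorescence, 1 mM NADP, 100 µM resazurin, 525/613 nm / Control set: DMSO wells with and without enzyme mix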
UCH37 DUB inh – human UCH37 deubiquitinating enzyme inhibition | Q9Y5K5 | purified proteasome/UCH37, Ub-AMC cleavage fluorescence | inhibition, % (no concentration beside the values) | actives 0.33% (n = 330,000) | AID 588478;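 active = mean inhibition over replicate wells above about 20%, limit read from the data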;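 note: 0% = compound-free wells with enzyme and 100% = wells lacking proteasome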
Target sequence (Q9Y5K5 whole entry, looked up): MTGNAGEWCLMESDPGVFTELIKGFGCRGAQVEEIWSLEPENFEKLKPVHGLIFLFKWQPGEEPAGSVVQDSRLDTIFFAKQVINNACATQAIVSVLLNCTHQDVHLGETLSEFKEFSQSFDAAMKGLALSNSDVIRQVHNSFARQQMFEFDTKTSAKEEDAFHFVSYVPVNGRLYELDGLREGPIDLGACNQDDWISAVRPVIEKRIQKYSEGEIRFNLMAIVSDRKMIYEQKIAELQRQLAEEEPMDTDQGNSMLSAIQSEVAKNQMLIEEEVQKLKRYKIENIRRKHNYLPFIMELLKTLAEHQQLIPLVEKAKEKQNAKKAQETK
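Material: Human UCH37 enzyme supplied as purified proteasome complex | Schedule: 30 min preincubation with enzyme, 25 min cleavage at room temperature | Detection: AMC fluorescence 355/460 nm | Measure: % inhibition of Ub-AMC cleavage fluorescence | Controls: Wells without proteasome as full block, compound-free enzyme plus substrate as uninhibited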
CTSL1 counter – cathepsin L1 inhibition, PFM18AAP counter-screen; recombinant F. hepatica cathepsin L1, Z-Leu-Arg-MCA fluorescence; inhibition, % at 5.96 µM; actives 0.49% (n = 300,000); AID 1906;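 active = inhibition above the mean of all tested compounds plus 3 SD, set per screening campaign, cut at about 17% in these data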;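 note: 0% = plate median of test compound wells and 100% = 1 µM Z-Phe-Ala-diazomethylketone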
PAD4 FP conf – confirmation of human PAD4 inhibitors; shares compounds with PAD4 FP inh; recombinant PAD4, RCA probe fluorescence polarization; inhibition, % at 6.36 µM; actives 28% (n = 1,200);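 active = mean inhibition across replicates above the hit cutoff set by the earlier primary screen, cut at about 15% in these data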;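 note: inhibitors block active-site labeling by the probe so polarization falls; 0% = PAD4 with probe and DMSO and 100% = probe without PAD4 enzyme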
Numbers without * were called inactive; i = inactive; . = no result shown. This is a sample that favours compounds with a hit; in the whole collection about 1.6% have one here.

SMILES	TDP2 absorb	GSTO1 inh	PAD4 FP inh	HKDC1 inhibitor	UCH37 DUB inh	CTSL1 counter	PAD4 FP conf
Cn1c(/C(C#N)=C/c2ccc(-c3ccc(S(N)(=O)=O)cc3)o2)nc2ccccc21	-10	-13	28*	-6	0	4	21*
O=C1CC(O)(C(F)(F)F)Oc2c1ccc1ccccc21 (centres undefined)	6	32	0	12	-170	2	.
Cc1ccc(Nc2nc(N)nc(CN3CCC(C)CC3)n2)c(C)c1	-4	-6	-3	2	1	-1	.
CCN1C(=O)C(=c2sc(=C3Sc4ccccc4N3C)c(=O)n2C)N(C)C1=S	.	.	.	.	4	.	.
CN1CCN(c2nc3nonc3nc2N2CCN(C)CC2)CC1	-7	12	21*	-7	4	3	6
CCn1c(CSc2ncn[nH]2)nc2cc(C(=O)O)ccc21	-8	6	22*	-1	-2	-2	15*
CCCSc1nnc(Sc2nnnn2-c2ccccc2)s1	-6	3	35*	3	3	3	20*
N#CCCn1cc(C=NO)c(-c2ccc(F)cc2)n1	.	.	.	.	1	.	.
CCCCCCC1C(=NNC(=O)c2ccccc2)CCC1C(=O)OC (centres undefined)	.	.	.	.	3	.	.
COc1cc(-c2nc(C(=O)NC3CCCCC3)cc3c2[nH]c2ccccc23)cc(OC)c1OC	-7	-18	16*	0	-43	-5	16*
COc1ccc(-c2noc3c2-c2nc(-c4ccc(Br)cc4)sc2CC3)cc1	-1	5	102*	1	-8	0	2
CC(c1ccc(O)cc1)c1cn(C)c2ccccc12 (centres undefined)	5	.	.	.	.	.	.
Cc1cc(=O)oc2c(CN3CCC(C)CC3)c(O)c(Cl)cc12	4	19	33*	7	i	6	21*
O=C(COC(=O)c1cc(-c2cccc3ccccc23)nc2ccccc12)NC1CCS(=O)(=O)C1 (centres undefined)	-3	10	65*	-2	-19	-26	24*
CCNc1cc(O)ccc1C	.	.	122*	7	.	.	53*
C=CCn1c(SCC(=O)N2CCCC2=O)nc2sc(CC)cc2c1=O	5	.	33*	6	.	.	-3
COc1cc2ccccc2cc1C(=O)NC1CCC(C)CC1 (centres undefined)	6	.	16*	5	-14	.	4
CCOC(=O)Cc1c(C)c2ccc(N(CC)CC)cc2oc1=O	-14	6	2	0	i	3	.
Cn1nnnc1Sc1ncnc2scc(-c3cc4ccccc4o3)c12	3	.	16*	19	.	.	13
N#Cc1cc(-c2ccccc2)[nH]c1-c1nccc2ccccc12	10	-10	22*	1	-55	11	12
COc1cc2c(C#N)c(N3CCOCC3)nc(N)c2c(N)n1	-4	7	18*	2	-113	1	1
COc1ccc2cc(C=NNC(=O)CN(c3ccccc3C)S(=O)(=O)c3ccccc3)c(Cl)nc2c1	.	.	.	.	i	.	.
CCCCCC[n+]1ccccc1/C=C/c1ccc(N(C)C)cc1	-14	.	.	.	.	.	.
O=C(O)c1cccc(S(=O)(=O)Nc2ccc3oc(=O)sc3c2)c1	-3	16	36*	-1	.	1	13
Cc1ccc(NC(=O)CCC(=O)NNC(=S)Nc2ccccc2)c(C)c1	-12	8	4	3	2	0	.
SMILES	TDP2 absorb	GSTO1 inh	PAD4 FP inh	HKDC1 inhibitor	UCH37 DUB inh	CTSL1 counter	PAD4 FP conf
O=C(NN=C/C=C/c1ccccc1)c1ccccn1	.	.	.	.	11	.	.
CC(=NNC(=O)C1COc2ccccc2O1)c1cccs1 (centres undefined)	.	.	.	.	5	.	.
O=C(Oc1ccc(-c2cnc3ccccc3n2)cc1)c1ccc(Br)o1	7	5	39*	-4	-3	-3	27*
CCOC(=O)/C(C#N)=C1/C=CN(Cc2ccccc2)C=N1	-3	3	-1	-3	12	3	.
O=C(Nc1nc(-c2ccc(S(=O)(=O)N3CCOCC3)cc2)cs1)c1ccccc1	10	-14	15*	-1	0	3	19*
O=C(N/N=C1\C/C(=N\NC(=O)c2ccncc2)c2ccccc21)c1ccncc1	19	56*	44*	2	.	42*	-15
CCN(C(=O)COC(=O)c1cc(-c2cccc3ccccc23)nc2ccccc12)C1CCS(=O)(=O)C1 (centres undefined)	3	8	24*	-5	4	-19	12
CC(=O)[C@@H]1[C@@H]2C(=O)N(C3CCCCC3)C(=O)[C@@H]2C2c3ccccc3C=CN21 (some centres undefined)	.	22	-9	.	.	4	.
Cc1nc2ccc(C(=O)NN=Cc3ccc(O)cc3)cc2[nH]1	.	.	.	.	4	.	.
CN(C)CCN(Cc1ccccc1)c1ccccn1	-6	6	73*	2	3	0	7
COCCOC(=O)C(C#N)c1nc2ccccc2nc1N1CCCC1 (centres undefined)	0	5	18*	-1	-13	1	9
O=C(O)c1ccccc1C1=Nc2ccc(O)cc2Oc2cc(O)ccc21	8	17	26*	1	12	4	35*
Cc1nn(C)cc1C=NNC(=O)c1sc2ccccc2c1Cl	.	.	.	.	9	.	.
COc1ccc(-c2cc(=O)c3ccc(O)cc3o2)cc1OC	-11	.	.	.	.	.	.
Cc1ccc(-c2noc(CSc3nnc(-c4ccncc4)n3-c3ccc(C)cc3)n2)cc1	4	9	-1	1	4	2	.
COCCCn1c(=S)[nH]c2c(sc3ccccc32)c1=O	4	11	18*	-2	4	0	14
CC(OC(=O)c1cccc(Cl)c1)C(=O)NC1CCCCC1C (centres undefined)	4	1	3	-3	5	-6	.
O=C(NN=Cc1cccc(F)c1)c1ccc(-c2ccccc2)cc1	.	.	.	.	1	.	.
NC(=NOC(=O)CC1CCCCC1)c1ccc([N+](=O)[O-])cc1	.	.	.	.	2	.	.
Cc1ccc(NC(=O)CS(=O)CC(=O)Nc2ccccc2-c2ccc(C)o2)cc1 (centres undefined)	2	31	17*	-2	.	5	1
O=c1c2cc(F)ccc2sn1-c1ccccc1	4	.	41*	3	4	.	36*
